Measurements from ChEMBL document CHEMBL1122241, “A simplified high-pressure liquid chromatography method for determining lipophilicity for structure-activity relationships” (J Med Chem, 1983).

Tests used:
Oryctolagus cuniculus = organism: Oryctolagus cuniculus; assay: Negative log of minimum effective dose (moles per kilogram) in rabbits (hypnotic); assay type: functional
[1] = Compound is evaluated for […] log k; assay type: physicochemical; conditions: octanol/water
In short: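 Log k' was measured by reverse-phase HPLC on dry-packed deactivated C18/Corasil columns (10 and 50 cm, 2-mm i.d.) at 22 °C, flow 1 mL/min, with UV detection at 254 nm. The mobile phase was methanol-modified aqueous phosphate buffer at μ 0.15. Void time came from methanol injection, and k' = (tr − t0)/t0.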

[2] = Negative log of molar concentration (-log ED50) required to reduce cell division by 50% in Arbacia egg; assay type: functional
[3] = (§1) pKa value is evaluated; assay type: physicochemical
Rattus norvegicus = organism: Rattus norvegicus; assay type: functional
[4] = A pKa value is evaluated; assay type: physicochemical
[5] = ACompound is evaluated for […] log k; assay type: physicochemical; conditions: octanol/water
In short: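 Log k' was measured by reverse-phase HPLC on dry-packed deactivated C18/Corasil columns (10 and 50 cm, 2-mm i.d.) at 22 °C, flow 1 mL/min, with UV detection at 254 nm. The mobile phase was methanol-modified aqueous phosphate buffer at μ 0.15. Calculated pH was 7.45 for sulfonamides and 7.31 for barbiturates. Void time came from methanol injection, and k' = (tr − t0)/t0.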

Escherichia coli [6] = assay: Minimum inhibitory concentration (bacteriostatic) against Escherichia coli at pH 7.2 (Sauterne''s medium); assay type: functional
[7] = pKa value is evaluated; activity is unretained; assay type: physicochemical
In short: (§2)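 Determined in-house by computer-controlled spectrophotometric titration (absorbance vs. pH) of each sulfonamide. Samples were in buffered aqueous solution of HCl/HOAc/Mops/glycine, 0.0005 N each. A manual wavelength scan of each compound set the wavelength at which its titration was run.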

[8] = as §1; assay type: physicochemical; in short: as §2; remark: listed apart in the source
[9] = Negative log of Langmuir's alpha constant (-log alpha), which is inversely proportional to the effective binding constant (protein binding); assay type: ADME
Escherichia coli [10] = assay: Minimum inhibitory concentration (bacteriostatic) against Escherichia coli at pH 7.4; assay type: functional

| SMILES | -Log C (Oryctolagus cuniculus) | Log K [1] | -Log ED50 [2] | pKa [3] | -Log C (Escherichia coli [6]) | -Log alpha [9] | -Log C (Escherichia coli [10]) | other results |
| --- | --- | --- | --- | --- | --- | --- | --- | --- |
| C=CCC1(CC=C)C(=O)NC(=O)NC1=O [ALLOBARBITAL] | 3.54 | 0.6 | 1.79 |  |  |  |  |  |
| CCC1(CCC(C)C)C(=O)NC(=O)NC1=O [AMOBARBITAL] |  | 1.33 | 2.82 |  |  |  |  |  |
| C=CCC1(C(C)C)C(=O)NC(=O)NC1=O [APROBARBITAL] | 3.6 | 0.75 | 2.01 | 7.73 |  |  |  | -Log C (Rattus norvegicus): 2.41 |
| CCC1(CC)C(=O)NC(=O)NC1=O [BARBITAL] | 3.09 | 0.16 | 1.49 | 7.75 |  |  |  | -Log C (Rattus norvegicus): 1.32 |
| CCC(C)C1(CC)C(=O)NC(=O)NC1=O (stereo not drawn) [BUTABARBITAL] | 3.63 |  |  |  |  |  |  | pKa [4]: 7.89; Log K [5]: 0.95 |
| C=CCC1(CC(C)C)C(=O)NC(=O)NC1=O [BUTALBITAL] | 3.63 | 1.01 |  | 7.54 |  |  |  | -Log C (Rattus norvegicus): 2.8 |
| CCC1(C2=CCCCC2)C(=O)NC(=O)NC1=O [CYCLOBARBITAL] |  | 0.91 | 2.24 | 7.36 |  |  |  |  |
| CN1C(=O)NC(=O)C(C)(C2=CCCCC2)C1=O (stereo not drawn) [HEXOBARBITAL] | 4.37 | 1.13 |  |  |  |  |  | pKa [4]: 7.36 |
| CCC1(CC)C(=O)NC(=O)N(C)C1=O [METHARBITAL] | 3.12 | 0.71 |  |  |  |  |  |  |
| C=CCC1(C(C)C#CCC)C(=O)NC(=O)N(C)C1=O (stereo not drawn) [METHOHEXITAL] | 4.74 | 1.96 |  | 4.74 |  |  |  |  |
| CCCC(C)C1(CC)C(=O)NC(=O)NC1=O (stereo not drawn) [PENTOBARBITAL] | 4.05 | 1.32 | 2.92 | 8.02 |  |  |  | -Log C (Rattus norvegicus): 3.07 |
| CCC1(c2ccccc2)C(=O)NC(=O)NC1=O [PHENOBARBITAL] | 3.32 | 0.56 | 2.02 | 7.26 |  |  |  | -Log C (Rattus norvegicus): 1.88 |
| C=CCC1(C(C)CCC)C(=O)NC(=O)NC1=O (stereo not drawn) [SECOBARBITAL] | 4.2 | 1.52 | 3.62 | 7.92 |  |  |  | -Log C (Rattus norvegicus): 3.19 |
| CC(=O)NS(=O)(=O)c1ccc(N)cc1 [SULFACETAMIDE] |  |  |  |  | -0.52 | -3.15 | 3.248 | Log K [7]: activity is unretained; pKa [8]: 5.78 |
| Nc1ccc(S(=O)(=O)Nc2ncccn2)cc1 [SULFADIAZINE] |  | 0.223 |  |  | -0.08 | -2.99 | 4.337 |  |
| [H]/N=C(/N)NS(=O)(=O)c1ccc(N)cc1 [SULFAGUANIDINE] |  | -0.00612 |  | 12 | 1.81 |  |  |  |
| Cc1ccnc(NS(=O)(=O)c2ccc(N)cc2)n1 [SULFAMERAZINE] |  | 0.829 |  | 6.98 | 0.06 | -2.23 | 4.469 |  |
| Cc1cc(C)nc(NS(=O)(=O)c2ccc(N)cc2)n1 [SULFAMETHAZINE] |  | 1.49 |  | 7.7 | 0.11 | -2.28 |  |  |
| Cc1cc(NS(=O)(=O)c2ccc(N)cc2)no1 [SULFAMETHOXAZOLE] |  |  |  |  | 0.06 | -2.51 | 4.634 |  |
| COc1ccc(NS(=O)(=O)c2ccc(N)cc2)nn1 [SULFAMETHOXYPYRIDAZINE] |  | 1.35 |  | 7.2 | 0 | -1.75 | 4.57 |  |
| Nc1ccc(S(N)(=O)=O)cc1 [SULFANILAMIDE] |  |  |  |  | -2.11 | -2.98 | 2.824 |  |
| Nc1ccc(S(=O)(=O)Nc2nccs2)cc1 [SULFATHIAZOLE] |  | 0.887 |  | 7.25 | -0.18 | -2.45 | 4.597 |  |
| Cc1noc(NS(=O)(=O)c2ccc(N)cc2)c1C [SULFISOXAZOLE] |  | 0.762 |  |  | -0.45 | -1.73 | 4.56 |  |
| C=CCC1(C(C)CCC)C(=O)NC(=S)NC1=O (stereo not drawn) [THIAMYLAL] | 4.15 | 1.72 |  |  |  |  |  |  |
| CCCC(C)C1(CC)C(=O)NC(=S)NC1=O (stereo not drawn) [THIOPENTAL] | 3.98 | 1.52 |  |  |  |  |  |  |
